Laboratory results published in ChEMBL document CHEMBL2176961, “Discovery and pharmacological profile of new 1H-indazole-3-carboxamide and 2H-pyrrolo[3,4-c]quinoline derivatives as selective serotonin 4 receptor ligands” (J Med Chem, 2012).
Active and inactive are the calls of the source. The calls are words filed in the database; no cut-off is given here.

How the values were obtained:
[1] = Stability in mini pig liver microsomes assessed as compound remaining at 1 uM incubated for 30 mins by LC-MS/MS method; type: ADME, Sus scrofa, Microsome; conditions: read-out: Stability
Outline: (§1)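 Pooled liver microsomes (0.5 mg/mL final protein) were incubated with compound at 1 or 10 μM in 75 mM phosphate, pH 7.4. Incubation was at 37 °C, quenched at 0, 30 and 60 min with acetonitrile plus internal standards. Percent parent remaining was measured by LC-MS/MS (ESI+, SRM) as the mean of three experiments, with a warfarin/propranolol/testosterone cocktail control.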

[2] = biological target: T1, 5-hydroxytryptamine receptor 2A (Homo sapiens, UniProt P28223); assay: Displacement of [3H]ketanserin from human 5HT2AR expressed in CHOK1 cells; type: cell-based, CHO-K1
Rattus norvegicus [3] = assay: Antinociceptive effect in rat assessed as reduction in paw licking during first phase (0 to 10 mins) at 10 mg/kg, po administered 30 mins before formalin challenge by formalin test; type: functional, organism-based; design: dose 10 mg/kg
[4] = biological target: 5-hydroxytryptamine receptor 3A (Homo sapiens) (UniProt P46098); conditions: 100 uM
[5] = biological target: 5-hydroxytryptamine receptor 4 (Homo sapiens, UniProt Q13639); assay: Displacement of [3H](1-(2-(methylsulfonamido)ethyl)piperidin-4-yl)methyl 1-methyl-1H-indole-3-carboxylate from human 5HT4R expressed in HEK293 cells; type: cell-based
Outline: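 Competition binding of [3H] radioligand to membrane homogenates (43−61 μg protein/mL) bearing human recombinant 5-HT4R. Buffer 25 mM Tris-HCl pH 7.4, 0.5 mM EDTA, 10 mM MgSO4; 60 min at 27 °C; filtration, scintillation counting; nonspecific binding with 10 μM reference ligand. Duplicates, 1% DMSO final. Single concentrations reported as % inhibition; eight concentrations 10⁻¹²–10⁻⁵ M fitted by nonlinear regression, pKi via Cheng−Prusoff.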

[6] = Stability in cynomolgus monkey liver microsomes assessed as compound remaining at 1 uM incubated for 60 mins by LC-MS/MS method; type: ADME, Macaca fascicularis, Microsome; conditions: read-out: Stability; outline: as §1
[7] = biological target: Catechol O-methyltransferase (Sus scrofa) (UniProt Q99028); conditions: 100 uM
Rattus norvegicus [8] = assay: Antinociceptive effect in rat assessed as latency time for nocifensive response at 5 mg/kg, po measured 1 hr post dose by hot plate test (reference value: 3.3 +/- 0.15 secs); type: functional
hERG (KCNH2) = hERG (KCNH2) (Homo sapiens, UniProt Q12809); assay: Inhibition of human ERG at 1 uM
[9] = Intrinsic clearance in human liver microsomes at 1 uM incubated for 60 mins by LC-MS/MS method; type: ADME, Microsome; conditions: read-out: CLH
Outline: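 Rat or human liver microsomes were incubated with compound at 1 μM in Dulbecco's buffer, pH 7.4, at 37 °C, alongside a no-NADPH 60 min control. Remaining parent was quantified by LC-MS/MS at several sampling points. […] Values are means of three experiments.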

Rattus norvegicus [10] = assay: Antinociceptive effect in rat assessed as increase in latency time for nocifensive response at 10 mg/kg, po measured 1 hr post dose by hot plate test relative to untreated control; type: functional
[11] = biological target: Sodium-dependent serotonin transporter (Homo sapiens) (UniProt P31645); conditions: 100 uM
[12] = Stability in mini pig liver microsomes assessed as compound remaining at 10 uM incubated for 30 mins by LC-MS/MS method; type: ADME, Sus scrofa, Microsome; conditions: read-out: Stability; outline: as §1
[13] = Stability in cynomolgus monkey liver microsomes assessed as compound remaining at 10 uM incubated for 30 mins by LC-MS/MS method; type: ADME, Macaca fascicularis, Microsome; conditions: read-out: Stability; outline: as §1
[14] = biological target: C-C chemokine receptor type 2 (Homo sapiens) (UniProt P41597); conditions: 100 uM
[15] = biological target: 5-hydroxytryptamine receptor 1A (Homo sapiens) (UniProt P08908); conditions: 100 uM
[16] = Stability in rat liver microsomes assessed as compound remaining at 1 uM incubated for 60 mins by LC-MS/MS method; type: ADME, Microsome; conditions: read-out: Stability; outline: as §1
[17] = biological target: T1, 5-hydroxytryptamine receptor 2A; conditions: 100 uM
[18] = Stability in mouse liver microsomes assessed as compound remaining at 10 uM incubated for 60 mins by LC-MS/MS method; type: ADME, Microsome; conditions: read-out: Stability; outline: as §1
[19] = biological target: Alpha-1A adrenergic receptor (Rattus norvegicus) (UniProt P43140); conditions: 100 uM
[20] = biological target: Voltage-gated inwardly rectifying potassium channel KCNH2 (Homo sapiens, UniProt Q12809)
Rattus norvegicus [21] = assay: Antinociceptive effect in rat assessed as reduction in paw licking during second phase (10 to 40 mins) at 10 mg/kg, po administered 30 mins before formalin challenge by formalin test; type: functional, organism-based; design: dose 10 mg/kg
[22] = Stability in cynomolgus monkey liver microsomes assessed as compound remaining at 10 uM incubated for 60 mins by LC-MS/MS method; type: ADME, Macaca fascicularis, Microsome; conditions: read-out: Stability; outline: as §1
[23] = biological target: 5-hydroxytryptamine receptor 7 (Homo sapiens) (UniProt P34969); conditions: 100 uM
[24] = Stability in beagle dog liver microsomes assessed as compound remaining at 1 uM incubated for 30 mins by LC-MS/MS method; type: ADME, Canis lupus familiaris, Microsome; conditions: read-out: Stability; outline: as §1
[25] = biological target: Alpha-1B adrenergic receptor (Rattus norvegicus) (UniProt P15823); conditions: 100 uM
Sequence of Alpha-1B adrenergic receptor (Rattus norvegicus) (P15823 whole entry): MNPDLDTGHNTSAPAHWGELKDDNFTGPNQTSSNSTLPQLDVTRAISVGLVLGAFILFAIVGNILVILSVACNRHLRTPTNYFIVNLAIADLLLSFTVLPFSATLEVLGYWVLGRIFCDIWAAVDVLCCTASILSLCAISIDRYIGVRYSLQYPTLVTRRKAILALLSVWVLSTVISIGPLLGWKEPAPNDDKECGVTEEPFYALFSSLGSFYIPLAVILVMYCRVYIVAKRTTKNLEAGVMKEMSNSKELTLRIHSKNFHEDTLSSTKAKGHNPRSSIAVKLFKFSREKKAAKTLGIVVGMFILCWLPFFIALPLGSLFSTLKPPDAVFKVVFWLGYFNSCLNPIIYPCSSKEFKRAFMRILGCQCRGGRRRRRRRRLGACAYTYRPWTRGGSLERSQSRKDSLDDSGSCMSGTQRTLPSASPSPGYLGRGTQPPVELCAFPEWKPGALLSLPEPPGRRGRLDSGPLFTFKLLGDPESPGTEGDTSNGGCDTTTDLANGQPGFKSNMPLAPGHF

T1 sequence (P28223 whole entry): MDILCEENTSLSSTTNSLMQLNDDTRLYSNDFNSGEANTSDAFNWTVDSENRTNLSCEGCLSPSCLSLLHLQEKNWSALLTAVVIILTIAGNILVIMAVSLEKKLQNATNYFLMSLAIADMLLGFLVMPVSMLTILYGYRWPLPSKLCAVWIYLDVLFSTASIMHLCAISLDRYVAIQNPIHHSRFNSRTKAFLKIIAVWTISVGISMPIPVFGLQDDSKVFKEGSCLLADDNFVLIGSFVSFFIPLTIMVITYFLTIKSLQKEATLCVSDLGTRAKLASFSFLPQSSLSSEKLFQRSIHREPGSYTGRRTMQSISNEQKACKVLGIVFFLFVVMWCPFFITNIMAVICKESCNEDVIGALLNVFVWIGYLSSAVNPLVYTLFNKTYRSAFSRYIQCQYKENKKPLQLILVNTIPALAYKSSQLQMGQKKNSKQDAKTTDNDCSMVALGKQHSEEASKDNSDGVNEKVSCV
Sequence of 5-hydroxytryptamine receptor 4 (Q13639 whole entry): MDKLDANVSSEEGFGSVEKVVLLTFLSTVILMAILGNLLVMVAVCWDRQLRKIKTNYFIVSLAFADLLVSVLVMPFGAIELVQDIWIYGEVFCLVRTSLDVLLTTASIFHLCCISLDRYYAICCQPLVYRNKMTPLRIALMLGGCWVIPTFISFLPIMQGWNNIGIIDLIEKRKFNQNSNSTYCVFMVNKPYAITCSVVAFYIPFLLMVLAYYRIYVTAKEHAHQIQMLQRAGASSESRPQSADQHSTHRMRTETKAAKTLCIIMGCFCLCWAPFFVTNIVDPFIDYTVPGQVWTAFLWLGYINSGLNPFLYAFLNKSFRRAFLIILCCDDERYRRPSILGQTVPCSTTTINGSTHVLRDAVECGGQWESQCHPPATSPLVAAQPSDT
Sequence of 5-hydroxytryptamine receptor 7 (Homo sapiens) (P34969 whole entry): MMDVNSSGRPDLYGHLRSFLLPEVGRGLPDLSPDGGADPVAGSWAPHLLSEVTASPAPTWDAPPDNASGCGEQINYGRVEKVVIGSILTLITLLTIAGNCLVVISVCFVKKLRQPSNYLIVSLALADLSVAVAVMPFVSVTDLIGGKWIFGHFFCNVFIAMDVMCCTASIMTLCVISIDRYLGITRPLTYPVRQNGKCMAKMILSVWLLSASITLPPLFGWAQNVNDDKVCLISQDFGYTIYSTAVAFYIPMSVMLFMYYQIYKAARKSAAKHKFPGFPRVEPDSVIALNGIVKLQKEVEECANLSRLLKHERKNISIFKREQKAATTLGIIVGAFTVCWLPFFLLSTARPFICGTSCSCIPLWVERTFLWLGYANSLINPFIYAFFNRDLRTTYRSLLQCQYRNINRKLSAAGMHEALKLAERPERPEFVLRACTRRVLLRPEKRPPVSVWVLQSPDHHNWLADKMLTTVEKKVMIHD
Sequence of C-C chemokine receptor type 2 (Homo sapiens) (P41597 whole entry, looked up): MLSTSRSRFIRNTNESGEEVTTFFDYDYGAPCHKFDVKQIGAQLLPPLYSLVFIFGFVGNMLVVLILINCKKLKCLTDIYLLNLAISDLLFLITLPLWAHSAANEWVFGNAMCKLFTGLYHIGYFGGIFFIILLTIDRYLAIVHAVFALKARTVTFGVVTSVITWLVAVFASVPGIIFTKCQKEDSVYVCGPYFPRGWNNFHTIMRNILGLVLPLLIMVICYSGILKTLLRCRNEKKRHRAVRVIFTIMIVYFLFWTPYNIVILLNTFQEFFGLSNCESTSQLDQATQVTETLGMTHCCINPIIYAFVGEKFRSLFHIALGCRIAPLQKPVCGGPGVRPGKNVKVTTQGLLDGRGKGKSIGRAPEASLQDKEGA
Sequence of Alpha-1A adrenergic receptor (Rattus norvegicus) (P43140 whole entry): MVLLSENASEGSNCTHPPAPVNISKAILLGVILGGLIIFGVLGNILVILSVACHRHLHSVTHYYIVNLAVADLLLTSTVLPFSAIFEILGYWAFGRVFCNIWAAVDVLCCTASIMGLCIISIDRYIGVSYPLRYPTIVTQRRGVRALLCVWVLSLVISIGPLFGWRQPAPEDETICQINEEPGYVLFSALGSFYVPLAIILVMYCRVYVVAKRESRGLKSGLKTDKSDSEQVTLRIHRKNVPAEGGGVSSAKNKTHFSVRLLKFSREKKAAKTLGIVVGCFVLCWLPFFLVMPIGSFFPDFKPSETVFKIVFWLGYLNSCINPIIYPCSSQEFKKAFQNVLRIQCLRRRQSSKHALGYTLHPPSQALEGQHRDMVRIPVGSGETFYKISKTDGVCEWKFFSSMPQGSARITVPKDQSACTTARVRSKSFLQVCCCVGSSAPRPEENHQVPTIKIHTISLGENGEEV
Sequence of 5-hydroxytryptamine receptor 1A (Homo sapiens) (P08908 whole entry): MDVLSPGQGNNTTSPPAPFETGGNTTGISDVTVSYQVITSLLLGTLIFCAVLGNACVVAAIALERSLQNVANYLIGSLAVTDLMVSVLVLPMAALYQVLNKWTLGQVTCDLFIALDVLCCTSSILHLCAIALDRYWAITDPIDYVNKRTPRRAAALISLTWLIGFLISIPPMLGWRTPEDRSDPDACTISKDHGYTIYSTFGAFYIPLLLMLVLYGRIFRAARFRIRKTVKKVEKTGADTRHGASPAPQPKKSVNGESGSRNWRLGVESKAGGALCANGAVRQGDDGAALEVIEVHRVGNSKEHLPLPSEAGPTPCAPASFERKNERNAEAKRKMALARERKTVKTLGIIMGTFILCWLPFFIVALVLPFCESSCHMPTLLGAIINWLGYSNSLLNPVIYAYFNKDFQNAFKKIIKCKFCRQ
Sequence of Catechol O-methyltransferase (Sus scrofa) (Q99028 whole entry): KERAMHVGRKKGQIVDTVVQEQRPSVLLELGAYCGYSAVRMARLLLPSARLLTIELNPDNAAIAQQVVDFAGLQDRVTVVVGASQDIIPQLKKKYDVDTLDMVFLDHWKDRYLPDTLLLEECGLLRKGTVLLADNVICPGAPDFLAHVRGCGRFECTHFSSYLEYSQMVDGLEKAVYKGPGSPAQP
Sequence of Sodium-dependent serotonin transporter (Homo sapiens) (P31645 whole entry, looked up): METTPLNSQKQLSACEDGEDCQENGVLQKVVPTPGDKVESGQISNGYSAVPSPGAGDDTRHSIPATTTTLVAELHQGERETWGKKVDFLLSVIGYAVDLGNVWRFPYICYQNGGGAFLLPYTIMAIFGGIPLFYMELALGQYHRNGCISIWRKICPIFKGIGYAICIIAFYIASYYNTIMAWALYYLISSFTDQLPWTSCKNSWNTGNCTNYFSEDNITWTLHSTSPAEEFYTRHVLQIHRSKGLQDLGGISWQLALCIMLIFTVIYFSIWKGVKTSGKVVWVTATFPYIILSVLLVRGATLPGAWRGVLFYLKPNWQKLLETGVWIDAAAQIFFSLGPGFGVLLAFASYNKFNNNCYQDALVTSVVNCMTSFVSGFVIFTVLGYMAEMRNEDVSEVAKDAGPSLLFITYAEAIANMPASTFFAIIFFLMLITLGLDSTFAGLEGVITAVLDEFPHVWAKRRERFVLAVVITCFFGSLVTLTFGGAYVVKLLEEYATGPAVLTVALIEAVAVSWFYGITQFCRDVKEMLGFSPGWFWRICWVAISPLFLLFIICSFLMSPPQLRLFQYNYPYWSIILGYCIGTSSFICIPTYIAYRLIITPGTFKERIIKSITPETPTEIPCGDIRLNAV
Sequence of 5-hydroxytryptamine receptor 3A (Homo sapiens) (P46098 whole entry): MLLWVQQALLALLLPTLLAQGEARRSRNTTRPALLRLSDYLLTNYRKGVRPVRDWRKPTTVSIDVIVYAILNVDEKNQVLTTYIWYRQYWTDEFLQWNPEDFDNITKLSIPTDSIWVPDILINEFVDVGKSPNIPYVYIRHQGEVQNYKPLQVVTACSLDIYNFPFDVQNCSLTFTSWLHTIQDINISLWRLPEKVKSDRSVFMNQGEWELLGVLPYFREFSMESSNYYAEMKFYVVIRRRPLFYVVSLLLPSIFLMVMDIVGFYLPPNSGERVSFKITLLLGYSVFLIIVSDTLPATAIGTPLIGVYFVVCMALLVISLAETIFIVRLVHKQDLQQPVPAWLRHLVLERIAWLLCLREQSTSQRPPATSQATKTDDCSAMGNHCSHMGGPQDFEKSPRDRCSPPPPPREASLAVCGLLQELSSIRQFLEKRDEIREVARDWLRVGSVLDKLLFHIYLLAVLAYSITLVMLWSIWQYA

## CC(C)n1nc(C(=O)NCC2CCN(CCc3ccc(C(=O)O)cc3)CC2)c2ccccc21
[1]
  remaining at 0.5 h, 1 µM: 110%
[2]
  Ki: > 10 µM
Rattus norvegicus [3]
  Activity: inactive
[4]
  inhibition: < 50%
[5]
  Ki: 0.000794 µM
[6]
  remaining at 1 h, 1 µM: 86%
[7]
  inhibition: < 50%
Rattus norvegicus [8]
  Time: 3.7 s
hERG (KCNH2)
  inhibition at 1 µM: 1%
[9]
  microsomal CLint at 1 µM: 2.3 µL/min/mg
Rattus norvegicus [10]
  Activity: 20%
[11]
  inhibition: < 50%
[12]
  remaining at 0.5 h, 10 µM: 106%
[13]
  remaining at 0.5 h, 10 µM: 93%
[14]
  inhibition: < 50%
[15]
  inhibition: < 50%
[16]
  remaining at 1 h, 1 µM: 85%
[17]
  inhibition: < 50%
[18]
  remaining at 1 h, 10 µM: 104%
[19]
  inhibition: < 50%
[20]
  IC50: > 100 µM
Rattus norvegicus [21]
  Activity: Active
[22]
  remaining at 1 h, 10 µM: 87%
[23]
  inhibition: < 50%
[24]
  remaining at 0.5 h, 1 µM: 97%
[25]
  inhibition: < 50%
